In ChEMBL document CHEMBL1811848 (Bioorg Med Chem Lett, 2011):
Calls of active or inactive are those of the source. The calls are words filed in the database; no cut-off is given here.

What was measured:
Mus musculus [1] = assay: Reduction in serum triglyceride level in Swiss albino mouse at 10 mg/kg, po administered for 6 days relative to control; format: functional; parameters: scale not given: the % may be the effect or the level left
Method in brief: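 Male Swiss albino mice aged 6–8 weeks were given 10 mg/kg/day orally for 6 days. Serum triglyceride was expressed as % change versus vehicle controls, mean of n = 6.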

[2] = target: T1, Peroxisome proliferator-activated receptor gamma (Homo sapiens, UniProt P37231); assay: Transactivation of human PPARgamma expressed in human HepG2 cells co-transfected with PPRE3-TK-Luc by luciferase reporter gene assay; format: cell-based
T1 sequence (P37231 whole entry): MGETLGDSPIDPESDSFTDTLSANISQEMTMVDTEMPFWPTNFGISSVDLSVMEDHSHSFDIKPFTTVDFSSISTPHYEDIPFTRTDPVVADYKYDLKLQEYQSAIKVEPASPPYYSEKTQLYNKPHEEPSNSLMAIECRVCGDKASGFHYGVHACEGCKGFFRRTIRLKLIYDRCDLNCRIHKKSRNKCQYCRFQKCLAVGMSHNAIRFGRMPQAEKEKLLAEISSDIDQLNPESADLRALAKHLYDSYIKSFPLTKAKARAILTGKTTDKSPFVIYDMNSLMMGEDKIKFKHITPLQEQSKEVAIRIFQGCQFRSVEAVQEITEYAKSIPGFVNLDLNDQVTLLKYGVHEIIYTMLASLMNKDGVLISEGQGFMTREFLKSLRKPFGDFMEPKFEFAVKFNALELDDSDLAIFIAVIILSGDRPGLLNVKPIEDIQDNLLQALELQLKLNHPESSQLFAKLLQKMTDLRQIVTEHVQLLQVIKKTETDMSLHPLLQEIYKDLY
Method in brief: (§1)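 HepG2 cells transfected with pSG5 vector carrying hPPARα, hPPARγ or hPPARδ cDNA, co-transfected with PPRE3-TK-luc. Firefly luciferase activity measured with a commercial kit. β-galactosidase activity read on an ELISA reader. Controls: WY14643 (α), rosiglitazone (γ), GW501516 (δ).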

Mus musculus [3] = assay: Antihyperglycemic activity in db/db mouse assessed as reduction in glucose level at 3 mg/kg/day, po administered for 6 days relative to control; format: functional; parameters: scale not given: the % may be the effect or the level left
Method in brief: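 Male db/db mice aged 6–8 weeks were dosed orally once daily for 6 days. Plasma glucose was then measured and expressed as % change versus vehicle-treated controls.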

[4] = target: T2, Peroxisome proliferator-activated receptor gamma (Homo sapiens) (UniProt P37231); assay: Transactivation of human PPARgamma expressed in human HepG2 cells co-transfected with PPRE3-TK-Luc by luciferase reporter gene assay relative to Rosiglitazone; format: cell-based
T2 sequence (whole entry): T1 sequence (P37231 whole entry)
Method in brief: (§2)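 Same HepG2 hPPARα or hPPARγ / PPRE3-TK-luc luciferase transactivation assay. Efficacy expressed as percent of maximal response, normalized to 100% for the reference agonist: WY-14643 for α, rosiglitazone for γ.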

[5] = target: T3, Peroxisome proliferator-activated receptor delta (Homo sapiens) (UniProt Q03181); assay: Transactivation of human PPARdelta expressed in human HepG2 cells co-transfected with PPRE3-TK-Luc by luciferase reporter gene assay; format: cell-based; method in brief: as §1
T3 sequence (whole entry): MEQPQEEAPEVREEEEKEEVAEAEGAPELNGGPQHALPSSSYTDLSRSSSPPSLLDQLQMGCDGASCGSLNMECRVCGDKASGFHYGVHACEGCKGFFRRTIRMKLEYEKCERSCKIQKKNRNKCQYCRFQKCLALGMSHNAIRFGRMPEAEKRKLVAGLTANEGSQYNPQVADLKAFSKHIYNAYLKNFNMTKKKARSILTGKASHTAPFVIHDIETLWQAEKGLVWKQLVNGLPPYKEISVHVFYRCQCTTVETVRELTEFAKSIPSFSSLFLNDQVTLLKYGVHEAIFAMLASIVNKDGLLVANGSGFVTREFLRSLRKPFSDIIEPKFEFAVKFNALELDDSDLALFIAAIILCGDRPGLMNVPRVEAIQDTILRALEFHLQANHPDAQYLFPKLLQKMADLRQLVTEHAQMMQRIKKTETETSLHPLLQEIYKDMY

[6] = target: T4, Peroxisome proliferator-activated receptor alpha (Homo sapiens) (UniProt Q07869); assay: Transactivation of human PPARalpha expressed in human HepG2 cells co-transfected with PPRE3-TK-Luc by luciferase reporter gene assay relative to WY14643; format: cell-based; method in brief: as §2
T4 sequence (whole entry): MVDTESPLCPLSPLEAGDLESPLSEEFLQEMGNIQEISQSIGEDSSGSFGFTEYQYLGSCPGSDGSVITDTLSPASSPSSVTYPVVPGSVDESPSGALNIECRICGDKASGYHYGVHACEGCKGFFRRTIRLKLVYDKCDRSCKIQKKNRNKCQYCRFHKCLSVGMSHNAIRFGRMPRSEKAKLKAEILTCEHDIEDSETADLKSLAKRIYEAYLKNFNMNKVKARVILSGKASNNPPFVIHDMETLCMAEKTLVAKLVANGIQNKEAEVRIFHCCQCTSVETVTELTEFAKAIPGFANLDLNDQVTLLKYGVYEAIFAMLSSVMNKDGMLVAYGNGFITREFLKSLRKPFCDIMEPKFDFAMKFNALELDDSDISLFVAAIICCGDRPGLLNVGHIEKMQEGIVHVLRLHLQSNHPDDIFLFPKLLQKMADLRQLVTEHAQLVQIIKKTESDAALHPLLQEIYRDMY

[7] = target: T5, Peroxisome proliferator-activated receptor alpha (Homo sapiens, UniProt Q07869); assay: Transactivation of human PPARalpha expressed in human HepG2 cells co-transfected with PPRE3-TK-Luc by luciferase reporter gene assay; format: cell-based
T5 sequence (Q07869 whole entry): T4 sequence (whole entry)

| SMILES | EC50 [2] | Emax [4] | Activity [5] | Emax [6] | EC50 [7] | Activity (Mus musculus [1]) | Activity (Mus musculus [3]) |
| --- | --- | --- | --- | --- | --- | --- | --- |
| CCO[C@@H](Cc1ccc(OCCc2ccc(OS(C)(=O)=O)cc2)cc1)C(=O)O [TESAGLITAZAR] |  |  |  |  |  |  | 55% |
| CCO[C@@H](Cc1ccc(OCCc2nc(-c3sccc3C)oc2C)cc1)C(=O)O | 0.0001 nM | 192% | inactive | 96% |  | 67% |  |
| CCO[C@@H](Cc1ccc(OCCc2nc(-c3ccsc3)oc2C)cc1)C(=O)O | 0.6 nM | 87% | inactive | 114% | 1.9 nM | 62% |  |
| CCO[C@@H](Cc1ccc(OCc2nc(-c3ccc(-c4ccccc4)s3)oc2C)cc1)C(=O)O | 3 nM | 104% | inactive | 93% | 20 nM | 57% |  |
| CCO[C@@H](Cc1ccc(OCCc2nc(-c3ccc(-c4ccccc4)s3)oc2C)cc1)C(=O)O | 4.5 nM |  | inactive |  | 22 nM | 62% |  |

More lines, main results first:

| EC50 [2] | Emax [4] | Activity [5] | Emax [6] | EC50 [7] | SMILES | Activity (Mus musculus [1]) | Activity (Mus musculus [3]) |
| --- | --- | --- | --- | --- | --- | --- | --- |
| 0.0002 nM | 120% | inactive | 151% |  | CCO[C@@H](Cc1ccc(OCc2nc(-c3ccc(C)s3)oc2C)cc1)C(=O)O | 69% | 67% |
| 0.0003 nM | 88% | inactive | 106% |  | CCO[C@@H](Cc1ccc(OCc2nc(-c3sccc3C)oc2C)cc1)C(=O)O | 72% |  |
| 2.7 nM | 99% | inactive | 147% | 3 nM | CCO[C@@H](Cc1ccc(OCc2nc(-c3ccsc3)oc2C)cc1)C(=O)O | 70% |  |
| 0.05 nM | 104% | inactive | 126% | 0.1 nM | CCO[C@@H](Cc1ccc(OCCc2nc(-c3cccs3)oc2C)cc1)C(=O)O | 78% |  |
| 0.0015 nM | 107% | inactive | 134% | 0.026 nM | CCO[C@@H](Cc1ccc(OCc2nc(-c3cccs3)oc2C)cc1)C(=O)O | 72% |  |
